# ARNT TACC3 PPI – disruptors of human ARNT/TACC3 interaction. AlphaScreen His-ARNT PAS-B/GST-TACC3 binding, luminescence; TACC3 fragment carries E629A point mutation. 0.66% of 390,000 active. Q9Y6A5. inhibition, % at 9.99 µM. AID 623870;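 active = mean inhibition of replicates at least 50% and at least half of replicates each reaching 50%; inconclusive = half or more replicates reach 50% but mean below 50%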;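 also: 0% = complete ARNT plus TACC3 wells and 100% = ARNT alone without TACC3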
# HIF act – HIF pathway transcriptional activation; U2OS HRE-luciferase reporter, luminescence; normalized: DMSO 0%, desferrioxamine 100%; activation, % at 7.5 µM (by protocol); 0.32% of 300,000 active; AID 1910;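 active = mean activation of at least 10% of the iron chelator positive control signal, with at least half of replicates also reaching 10%; inconclusive = mean and replicate majority disagree about reaching 10%; inactive = mean and most replicates under 10%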
# AI-2 QS mod – modulates the Vibrio harveyi AI-2 quorum sensing system; Vibrio harveyi JMH597 AI-2 luminescence/OD600 ratio, 9 h; stronger effect = lower value; strain lacks LuxN and CqsS sensors; 0 = neutral-control median; activity change, % at 7.5 µM; 0.4% of 300,000 active; AID 2094; in the data active = activity change below about -75%, passing the limit was not always enough; inconclusive = no clear call, values can overlap the other calls;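 also: luminescence divided by OD600 gain over 9 h not by final OD600 alone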
# T cruzi inh – T. cruzi replication inhibition. T. cruzi beta-gal in NIH3T3, luminescence, 90 h. inhibition, % (no concentration beside the values). 1.4% of 300,000 active. AID 1885;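 active = mean inhibition across valid replicates above about 55%, limit read from the data; inconclusive = mean below that limit but half or more replicates reach it; inactive = mean below it, under half of replicates reach it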;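 also: signal also drops with host cell toxicity which is not excluded here; 0% = plate median of DMSO wells and 100% = zero luminescence signal; higher percent means less beta-gal luminescence so fewer parasites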
#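 Assay system: NIH/3T3 host cells with β-galactosidase reporter T. cruzi; input: 5,000 host fibroblasts per well; compound: single 50 nL compound addition per well in DMSO; timing: ≥90 h infection period, 3 h prior cell attachment; measured by: GalScreen β-gal luminescence, detergent lysis, 60 min; evaluation: percent inhibition of parasite-derived β-gal signal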
# * marks the source's active call; other numbers are inactive results; ? = inconclusive; / = no result given. In the library only some 2% were active in any assay of this set; here they are far more common.
SMILES,ARNT TACC3 PPI,HIF act,AI-2 QS mod,T cruzi inh
CCCCCC(=O)N/N=C/c1ccc([N+](=O)[O-])o1,/,0,/,76*
CO[C@H]1C=CO[C@@]2(C)Oc3c(C)c(O)c4c(O)c(c5c(nc6cc(C)ccn65)c4c3C2=O)NC(=O)C(C)=CC=C[C@H](C)[C@H](O)[C@@H](C)[C@@H](O)[C@@H](C)[C@H](OC(C)=O)[C@@H]1C,/,0,-219*,-1
N=c1c(S(=O)(=O)c2ccc(Cl)cc2)cc2c(=O)n3ccccc3nc2n1CCN1CCOCC1,-1,0,27,3
CCC(=O)N[C@@H]1CC[C@H](CC(=O)NCC2CCCCC2)O[C@H]1CO,0,/,/,/
O=C(NC1CCCCC1)C(c1ccc(F)cc1)N(Cc1ccco1)C(=O)c1ccccn1 (centres undefined),-9,0,4,2
CCN(Cc1ccccc1)Cc1ccc(OCc2ccccc2)c(OC)c1,-16,1,18,32
C/C(=N\NC(=O)c1ccc(Cl)cc1)c1ccc(Br)s1,7,2,19,58*
NC(N)=N/N=C/c1cccc([N+](=O)[O-])c1O,/,0,36,34
C[n+]1ccc(/C=C/c2ccccc2O)c2ccccc21,3,0,13,70*
c1ccc(CCc2nc(-c3cccnc3)no2)cc1,-1,2,-93*,-15
CCN(Cc1ccccc1)S(=O)(=O)c1ccc(C(=O)N(CCCN(C)C)c2nc3cc(C)cc(C)c3s2)cc1,-11,0,6,45
C#C[C@]1(O)CC[C@H]2[C@@H]3CCc4cc(OC5CCCC5)ccc4[C@H]3CC[C@@]21C,-1,0,33,55*
C[C@H]1CN([C@@H](C)CO)C(=O)c2ccccc2-c2ccccc2CO[C@H]1CN(C)C(=O)Nc1ccnc(N2CCOCC2)c1,7,/,/,/
O=C(c1ccc(CSc2nc3ccncc3[nH]2)cc1)N1CCN(c2cccc(Cl)c2)CC1,9,0,36,55*
CN(C)CCCN(C(=O)c1ccc(S(=O)(=O)N2CCOCC2)cc1)c1nc2ccc(F)cc2s1,-2,-17,22,65*
C[C@@H]1CCCCO[C@H](CN(C)Cc2ccc(Cl)c(Cl)c2)[C@@H](C)CN([C@@H](C)CO)C(=O)c2cc(N(C)C)ccc2O1,25,/,/,/
COC(=O)C(C)Sc1ncnc2c1c(-c1ccccc1)cn2-c1ccc(OC)cc1 (centres undefined),49*,0,13,48
COc1ccc2nc(/N=C/c3c(C)[nH]n(-c4ccc(C)cc4C)c3=O)sc2c1,66*,0,11,-11
COc1cc(/C=C2/C(=O)N(c3ccc(Br)cc3)N=C2C)cc(OC)c1OC,10,0,16,-20
O=C(Nc1ccc(S(=O)(=O)Nc2ccccc2)cc1)C1COc2ccccc2O1 (centres undefined),-4,0,10,-3
Cc1cc(NC(=O)CCCS(=O)(=O)c2nc(-c3cccs3)cc(C(F)(F)F)n2)no1,/,13*,9,-20
Nc1nc(-c2ccccc2)nc(-c2ccccc2O)n1,-8,3,-5,-2
CCCCCC(=O)NNC(=S)NC(C)=O,71*,0,17,-8
COc1ccc(/C=C/c2cc(-c3ccc(C)cc3)o[n+]2C)cc1,18,0,17,59*
O=C(N/N=C/c1ccc(Br)s1)c1ccc([N+](=O)[O-])cc1,2,0,10,76*
SMILES,ARNT TACC3 PPI,HIF act,AI-2 QS mod,T cruzi inh
Cc1oc2cc3oc(=O)c(CC(=O)O)c(C)c3cc2c1-c1ccccc1,-2,0,23,-14
CCOC(=O)c1c(NC(C)=O)sc2c(OCCN(CC)CC)c(Br)ccc12,5,-7,6,58*
COc1ccc(-n2c(SCc3ccc([N+](=O)[O-])cc3)nnc2-c2ccc(C)cc2)cc1,2,0,28,70*
COc1ccc(S(=O)(=O)N(C)C[C@H]2Oc3ncc(C#CC4(O)CCCC4)cc3C(=O)N([C@@H](C)CO)C[C@H]2C)cc1,-2,/,/,/
N#C/C(C(N)=O)=c1/ccc2c(c1)N1C3=C(CCCC3)CC3CCCCC31N=2 (centres undefined),65*,-1,75,35
O=C(NCc1ccccc1)C(=O)NCC1OCCN1S(=O)(=O)c1ccc([N+](=O)[O-])cc1 (centres undefined),2,0,9,60*
CCCN1C[C@H](C)[C@H](OC)CN(C)C(=O)c2cc(NS(=O)(=O)CC)ccc2OC[C@@H]1C,-1,/,/,/
Brc1ccc2ncnc(Nc3ccc(N4CCOCC4)cc3)c2c1,7,/,20,62*
CCN(CC)S(=O)(=O)c1cnccc1N1CCN(c2cccc(Cl)c2)CC1,3,0,31,65*
Cc1c(NC(=S)N/N=C/c2cc([N+](=O)[O-])ccc2O)c(=O)n(-c2ccccc2)n1C,70*,0,26,18
Cc1noc(C)c1C(=O)OCC(=O)Nc1cccc(S(N)(=O)=O)c1,/,0,-16,-2
Nc1nonc1C(=O)N/N=C/c1cc(Br)ccc1O,/,22*,-89*,1
O=C(COc1ccc(F)cc1)Nc1nc(-c2ccccn2)cs1,32,0,-3,41
O=C(C1CCCC1)N1CCCCN2[C@H](CO)[C@H](c3ccc(C4=CCCC4)cc3)[C@@H]2C1,4,/,/,/
CCCCN(C)CC(O)Cn1cc(/C=C/C(=O)c2cccs2)c2ccccc21 (centres undefined),-1,0,0,53
O=C(O)C(c1ccccc1)N1C(=O)/C(=C/c2cccs2)SC1=S (centres undefined),65*,0,43,-3
O=[N+]([O-])c1nn(-c2ccc3c(c2)OCCO3)n(O)c1=NC1CCN(Cc2ccccc2)CC1,9,1,-5,62*
COc1ccc(-c2ccc3c(c2)O[C@H](CN(C)Cc2ccccc2C(=O)O)[C@@H](C)CN([C@H](C)CO)S3(=O)=O)cc1,0,/,/,/
Cc1noc(C)c1NC(=O)N(C)C[C@H]1OCCCC[C@H](C)Oc2ccc(NS(=O)(=O)c3cccs3)cc2C(=O)N([C@H](C)CO)C[C@@H]1C,-13,/,/,/
COc1cc(OC)cc(-c2cc3nc4c(c(N5CCN(c6ncccn6)CC5)n3n2)CCCC4)c1,12,0,17,60*
Cc1[nH]c(-c2ccccn2)nc(=S)c1Cl,42,1,-88*,-13
CC(C)(C)NC(=O)C(c1ccncc1)N(Cc1ccc(F)cc1)C(=O)c1ccc(-c2ccccc2)[nH]1 (centres undefined),2,1,9,59*
CNC[C@@H]1OCCCC[C@H](C)Oc2ccc(NC(=O)c3ccccc3)cc2C(=O)N([C@@H](C)CO)C[C@H]1C,0,/,/,/
O=C(Nc1ccc(-c2ccccc2)cc1)[C@@H]1[C@@H](CO)[C@@H]2Cn3c(cccc3=O)[C@@H]2N1CC1CCCCC1,28,/,/,/
CCCCn1c2ccc(F)cc2c2nnc(SCCN3CCCCC3)nc21,-4,-1,14,59*
CCOC(=O)c1c(C)[nH]c(C(=O)OCC(=O)c2ccccc2)c1C,-3,2,-1,-5
COc1ccc(C(=O)OCC(=O)c2ccc(CNC(C)=O)s2)cc1,1,/,/,/
O=C(/C=C/c1ccco1)NCc1ccc2c(c1)OCO2,5,0,-77*,-13
CCn1c(Cl)c(C=O)s/c1=N\S(=O)(=O)c1ccccc1,9,-4,25,55*
CN1c2ccc(-c3ccc(F)cc3)cc2[C@H]2[C@H](CCN2C(=O)C2CCOCC2)[C@@H]1CO,9,/,/,/
